Data: ChEMBL document CHEMBL4414612, “Synthesis and Pharmacological Evaluation of 1-Phenyl-3-Thiophenylurea Derivatives as Cannabinoid Type-1 Receptor Allosteric Modulators” (J Med Chem, 2019)
In brackets after ≈: the same amount, converted by molar mass. Activity calls are given as the source filed them. The calls are words filed in the database; no cut-off is given here.

Experiments:
Cannabinoid receptor 2 [1] = biological target: T1, Cannabinoid receptor 2 (Homo sapiens, UniProt P34972); assay: (§1) Antagonist activity at human CB2 receptor expressed in CHO cells co-expressing Galpha16 assessed as inhibition of EC80 CP55,940-induced calcium mobilization preincubated for 15 mins followed by […] addition measured at 1 sec interval for 90 secs by calcium-5 dye based FLIPR assay; assay type: functional, cell-based
T1 sequence (P34972 whole entry): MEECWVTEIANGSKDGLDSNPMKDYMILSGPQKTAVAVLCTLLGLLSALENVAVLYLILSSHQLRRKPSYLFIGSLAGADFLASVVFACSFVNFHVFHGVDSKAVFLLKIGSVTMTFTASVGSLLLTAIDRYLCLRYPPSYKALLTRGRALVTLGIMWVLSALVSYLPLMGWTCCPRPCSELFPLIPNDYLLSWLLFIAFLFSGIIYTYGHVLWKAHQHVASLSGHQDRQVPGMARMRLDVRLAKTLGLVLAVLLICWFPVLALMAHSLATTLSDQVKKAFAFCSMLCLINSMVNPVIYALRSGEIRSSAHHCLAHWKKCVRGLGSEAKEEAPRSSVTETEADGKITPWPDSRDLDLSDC
How it was run: (§2)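 CB2 antagonist mode in stable human CB2-CHO-RD-HGA16 cells. Cells were dye-loaded, then pretreated with compound for 15 min at 37 °C. CP55,940 was added at its EC80 at the 10 s point, and calcium fluorescence was recorded every 1 s over 90 s.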

Cannabinoid receptor 1 [2] = biological target: T2, Cannabinoid receptor 1 (Homo sapiens, UniProt P21554); assay: Allosteric modulator activity at human CB1 receptor expressed in CHO-RD-HGA16 cells co-expressing Galpha16 assessed as suppression of 100 nM CP55,940-induced calcium mobilization pre-incubated for 15 mins by Calcium 5 dye based FLIPR assay; assay type: functional, cell-based
T2 sequence (P21554 whole entry): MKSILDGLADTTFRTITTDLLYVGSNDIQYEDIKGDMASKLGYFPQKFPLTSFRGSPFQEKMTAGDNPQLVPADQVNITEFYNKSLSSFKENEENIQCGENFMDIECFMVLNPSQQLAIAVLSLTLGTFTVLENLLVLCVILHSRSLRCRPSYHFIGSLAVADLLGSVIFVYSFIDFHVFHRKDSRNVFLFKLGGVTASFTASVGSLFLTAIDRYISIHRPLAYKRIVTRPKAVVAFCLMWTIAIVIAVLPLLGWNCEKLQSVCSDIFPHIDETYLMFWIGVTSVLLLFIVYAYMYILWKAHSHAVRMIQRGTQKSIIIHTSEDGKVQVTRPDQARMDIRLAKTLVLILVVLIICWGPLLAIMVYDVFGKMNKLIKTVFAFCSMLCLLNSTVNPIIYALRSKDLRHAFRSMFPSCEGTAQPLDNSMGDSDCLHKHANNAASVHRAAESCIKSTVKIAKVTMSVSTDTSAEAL

Cannabinoid receptor 2 [3] = biological target: T1, Cannabinoid receptor 2; assay: Agonist activity at human CB2 receptor expressed in CHO cells co-expressing Galpha16 assessed as increase in calcium mobilization at 10 uM measured at 1 sec interval for 90 secs by calcium-5 dye based FLIPR assay relative to CP55,940; assay type: functional, cell-based
Cannabinoid receptor 2 [4] = biological target: T1, Cannabinoid receptor 2; assay: as §1, with “mobilization at 10 uM” for “mobilization”, “assay relative to CP55,940” for “assay”; assay type: functional, cell-based; how it was run: as §2
Cannabinoid receptor 1 [5] = biological target: T2, Cannabinoid receptor 1; assay: Inverse agonist activity at human CB1 receptor expressed in HEK293 cell membranes assessed as suppression of [35S]GTPgammaS binding up to 10 uM incubated for 60 mins by scintillation counting method; conditions: hek293, 1 h
How it was run: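 Inverse agonism on human CB1-HEK293 membranes: compounds were incubated 60 min with 0.1 nM [35S]GTPγS and 30 µM GDP, with no CP55,940 present. Buffer was Tris/MgCl2/EGTA pH 7.4 with 0.5% BSA, at 30 °C. Binding was read by filtration and scintillation counting and normalized to basal (vehicle = 0%).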

[6] = Half life in rat liver microsomes in presence of NADPH by LC-MS/MS analysis; assay type: ADME, Microsome; conditions: microsomes
How it was run: (§3)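 Rat liver microsomes (0.5 mg/mL protein) in 100 mM potassium phosphate pH 7.4 at 37 °C with 1 mM NADPH. Samples were taken at 0, 5, 15, 30 and 45 min, quenched with cold acetonitrile containing internal standards, and analysed by LC/MS/MS. Half-life and clearance were calculated; two independent experiments in duplicate.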

[7] = Clearance in rat liver microsomes in presence of NADPH incubated up to 45 mins by LC-MS/MS analysis; assay type: ADME, Microsome; conditions: microsomes, […]; how it was run: as §3
[8] = Kinetic solubility in phosphate buffer at 400 uM incubated for 2 hrs by LC-MS/MS analysis; assay type: physicochemical; conditions: read-out: Kinetic_solubility
How it was run: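 A 20 mM DMSO stock was diluted into phosphate buffer to a targeted 400 µM and vortexed 2 h at room temperature. Three independent experiments in duplicate.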

[9] = Apparent permeability from apical to basolateral side in MDCK-MDR1 cells incubated up to 90 mins by LC-MS/MS analysis; assay type: ADME, cell-based, Canis lupus familiaris; conditions: dog
How it was run: (§4)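 MDCK-MDR1 cells were grown 3 days on Transwell supports and preincubated 30 min at 37 °C in HBSS with 10 mM HEPES and 0.25% BSA, pH 7.4, with TEER checked. Test article (10 µM) was added to the apical (A-to-B) or basolateral (B-to-A) donor side at 37 °C with light agitation. Receiver samples were taken at 30, 60 and 90 min for LC-MS/MS. Papp = (dQ/dt)/(A·Ci·60).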

[10] = Apparent permeability from basolateral to apical side in MDCK-MDR1 cells incubated up to 90 mins by LC-MS/MS analysis; assay type: ADME, cell-based, Canis lupus familiaris; conditions: dog; how it was run: as §4
[11] = Efflux ratio from basolateral to apical side over apical to basolateral side in MDCK-MDR1 cells incubated up to 90 mins by LC-MS/MS analysis; assay type: ADME, cell-based, Canis lupus familiaris; conditions: dog
Rattus norvegicus [12] = assay: Suppression of drug-induced cocaine-seeking behavior in Sprague-Dawley rat assessed as effect on active responses at 10 mg/kg, ip pretreated 10 mins prior to priming injection of cocaine administered immediately before the start of the reinstatement session; assay type: functional, organism-based
Rattus norvegicus [13] = assay: Suppression of drug-induced cocaine-seeking behavior in Sprague-Dawley rat assessed as effect on inactive responses at 10 mg/kg, ip pretreated 10 mins prior to priming injection of cocaine administered immediately before the start of the reinstatement session; assay type: functional, organism-based

O=C(Nc1ccc(Cl)cc1)Nc1ccc(-c2ccccc2)s1
IC50 (Cannabinoid receptor 2 [1]): > 10000 nM | IC50 (Cannabinoid receptor 1 [2]): 6.8 nM | Emax (Cannabinoid receptor 2 [3]): < 10% | inhibition (Cannabinoid receptor 2 [4]): < 50% | inhibition (INH) (Cannabinoid receptor 1 [5]): Not Active | t1/2 [6]: 1.08 h | CLH [7]: 22.2 µL/min/mg | solubility kinetic at 2 h, 400 µM [8]: 1.5 µM (≈ 0.493 µg/mL) | Papp [9]: 1.6 ×10⁻⁶ cm/s | Papp [10]: 1.1 ×10⁻⁶ cm/s | Ratio [11]: 0.7 | Activity (Rattus norvegicus [12]): inactive | Activity (Rattus norvegicus [13]): inactive
